Laboratory results as given in ChEMBL document CHEMBL4024777, “Discovery of LY3104607: A Potent and Selective G Protein-Coupled Receptor 40 (GPR40) Agonist with Optimized Pharmacokinetic Properties to Support Once Daily Oral Treatment in Patients with Type 2 Diabetes Mellitus” (J Med Chem, 2018).
Values after ≈ are worked out from the molar mass of the structure shown.

Legend:
[1] = molecular target: T1, Free fatty acid receptor 1 (Homo sapiens, UniProt O14842); assay: Competitive displacement of [3H]-TAK-875 from full length human recombinant GPR40 expressed in HEK293 cell membranes after 2 hrs by scintillation counting
How it was run: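 Binding was measured as competitive inhibition of [3H]-TAK875 (fasiglifam) binding to membranes from cells overexpressing recombinant human GPR40. Ki is reported with SEM and n.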

[2] = molecular target: T1, Free fatty acid receptor 1; assay: Agonist activity at human GPR40 receptor expressed in HEK293 cells assessed as increase in intracellular calcium flux after 2.5 hrs measured over 3 mins by calcium 4 dye-based FLIPR assay; type: functional, cell-based
How it was run: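 Calcium flux was read by FLIPR in cells carrying recombinant human GPR40. Percent stimulation is relative to the response to 100 µM linoleic acid. EC50 is reported with SEM and n.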

[3] = molecular target: T1, Free fatty acid receptor 1; assay: Agonist activity at human GPR40 receptor expressed in HEK293 cells assessed as increase in intracellular calcium flux after 2.5 hrs measured over 3 mins by calcium 4 dye-based FLIPR assay relative to linoleic acid; type: functional, cell-based
How it was run: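 Human GPR40 calcium flux was read on FLIPR. Percent stimulation is expressed against the response to 100 uM linoleic acid.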

[4] = Lipophilicity, log P of the compound; type: physicochemical; conditions: octanol/water
[5] = Dissociation constant, pKa of the compound; type: physicochemical
[6] = Metabolic stability in mouse microsomes assessed as compound metabolized after 30 mins; type: ADME, Microsome; conditions: read-out: Drug metabolism
How it was run: (§1)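 Compound incubated 30 min with liver microsomes from mouse, rat, dog or human. Percent of compound metabolized recorded, as mean (SEM, n).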

[7] = Metabolic stability in rat microsomes assessed as compound metabolized after 30 mins; type: ADME, Microsome; conditions: read-out: Drug metabolism; how it was run: as §1
[8] = Metabolic stability in dog microsomes assessed as compound metabolized after 30 mins; type: ADME, Canis lupus familiaris, Microsome; conditions: read-out: Drug metabolism; how it was run: as §1
[9] = Metabolic stability in human microsomes assessed as compound metabolized after 30 mins; type: ADME, Microsome; conditions: read-out: Drug metabolism; how it was run: as §1
[10] = Intrinsic clearance in human microsomes; type: ADME, Microsome
[11] = Intrinsic clearance in human hepatocytes; type: ADME, cell-based, Hepatocyte
[12] = Clearance in type 2 diabetes patient; type: ADME; conditions: human, in vivo
[13] = Volume of distribution in type 2 diabetes patient; type: ADME; conditions: human, in vivo
[14] = Aqueous solubility of the compound at pH 7.4; type: physicochemical
How it was run: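 Solubility was measured by DMSO/aqueous precipitation at pH 7.4 and reported as the last soluble concentration.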

Rattus norvegicus = assay: Antidiabetic activity in po dosed Zucker fa/fa rat assessed as reduction in blood glucose AUC administered daily for 21 days followed by OGTT at 1 hr after compound dosing and measured 60 mins post glucose challenge by oral glucose tolerance test; type: functional
[15] = Drug metabolism in rat hepatocytes assessed as oxidation; type: ADME, cell-based, Hepatocyte
[16] = Drug metabolism in rat hepatocytes assessed as glucuronidation; type: ADME, cell-based, Hepatocyte
[17] = Drug metabolism in mouse hepatocytes assessed as oxidation; type: ADME, cell-based, Hepatocyte
[18] = Drug metabolism in mouse hepatocytes assessed as glucuronidation; type: ADME, cell-based, Hepatocyte
[19] = Drug metabolism in dog hepatocytes assessed as oxidation; type: ADME, cell-based, Canis lupus familiaris, Hepatocyte
[20] = Drug metabolism in dog hepatocytes assessed as glucuronidation; type: ADME, cell-based, Canis lupus familiaris, Hepatocyte
[21] = Drug metabolism in rat hepatocytes assessed as N-dealkylation; type: ADME, cell-based, Hepatocyte
[22] = Drug metabolism in mouse hepatocytes assessed as N-dealkylation; type: ADME, cell-based, Hepatocyte
[23] = Drug metabolism in dog hepatocytes assessed as N-dealkylation; type: ADME, cell-based, Canis lupus familiaris, Hepatocyte
[24] = Drug metabolism in rat hepatocytes assessed as desmethylation; type: ADME, cell-based, Hepatocyte
[25] = Drug metabolism in mouse hepatocytes assessed as desmethylation; type: ADME, cell-based, Hepatocyte
[26] = Drug metabolism in dog hepatocytes assessed as desmethylation; type: ADME, cell-based, Canis lupus familiaris, Hepatocyte

T1 sequence (O14842 whole entry): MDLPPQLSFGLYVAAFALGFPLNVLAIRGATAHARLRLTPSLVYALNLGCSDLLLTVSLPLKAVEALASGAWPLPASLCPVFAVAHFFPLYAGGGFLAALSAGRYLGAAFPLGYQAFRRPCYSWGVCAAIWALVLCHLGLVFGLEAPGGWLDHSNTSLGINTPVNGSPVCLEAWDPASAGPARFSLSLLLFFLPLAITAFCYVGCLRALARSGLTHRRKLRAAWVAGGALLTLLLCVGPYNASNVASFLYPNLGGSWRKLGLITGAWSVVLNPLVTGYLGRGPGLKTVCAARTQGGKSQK

Ki [1] [nM]	EC50 [2] [nM]	%max [3] [%]	pKa [5]	metabolised at 0.5 h [7] [%]	metabolised at 0.5 h [8] [%]	K [10] [h⁻¹]	K [11] [h⁻¹]	clearance [12] [mL/min]	Vd [13] [L]	solubility [14] [µM]	Drug metabolism [16]	Drug metabolism [18]	Drug metabolism [20]	SMILES	ED90 (Rattus norvegicus) [mg/kg]	further results
8.2	8	50	3.4 to 7.9	98	93	0.109	0.23	517 to 717	443 to 885	70 to 89 (≈ 34 to 43.2 µg/mL)	Metabolite_Detected	Metabolite_Detected	Metabolite_Detected	CC#C[C@@H](CC(=O)O)c1ccc(OCc2ccc(N3CCC4(CCc5ccccc54)CC3)s2)cc1	14.2	logP [4]: 5; metabolised at 0.5 h [6]: 98%; metabolised at 0.5 h [9]: 44%; Drug metabolism [15]: Metabolite_Detected; Drug metabolism [17]: Metabolite_Detected; Drug metabolism [19]: Metabolite_Detected; Drug metabolism [21]: Metabolite_Detected; Drug metabolism [22]: Metabolite_Detected; Drug metabolism [23]: Metabolite_Detected
27	3	51	3.4 to 6	62	18	0.0048	0.17	183 to 233	244 to 358	> 100	Metabolite_Detected	Metabolite_Detected	Metabolite_Detected	CC#C[C@@H](CC(=O)O)c1ccc(OCc2ccc(CN3CCCc4cccc(OC)c43)s2)cc1	3.3	Drug metabolism [24]: Metabolite_Detected; Drug metabolism [25]: Metabolite_Detected; Drug metabolism [26]: Metabolite_Detected
